In assay [1] the target is Aldo-keto reductase family 1 member B1 (Bos taurus) (UniProt P16116). Briefly: Inhibition of bovine lens ALR2 at 25 uM. The note with it: Lens of camera-type eye.
Assay [2] concerns Brain. The experiment in a line: Antioxidant activity against FeCl3/ascorbic acid-induced lipid peroxidation in rat brain homogenate at 100 uM by TBARS assay. It counts as functional, tissue-based. In short, it runs like this:
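Fresh rat brain homogenised 10% (w/v) in phosphate buffer pH 7.4. Homogenate was incubated with 20 µM FeCl3 and 100 µM ascorbic acid (final) plus compound (100 uM) or α-tocopherol for 30 min at 37 °C. Thiobarbituric acid/HCl was added, then boiling, n-butanol extraction and A532 read. Values are nmol MDA/10 mg wet tissue from a tetramethoxypropane standard curve; mean ± S.E.M., ≥2 determinations in triplicate.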

For assay [3], the target named is Aldo-keto reductase family 1 member B1 (Bos taurus, UniProt P16116). The experiment in a line: Inhibition of bovine lens ALR2. Further details: species or system Lens of camera-type eye. In short, it runs like this: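 ALR2 was purified from bovine lens by DE-52 ion exchange and Matrex Orange A affinity chromatography (0.8 U/mg). Assay at 37 °C with 4.67 mM D,L-glyceraldehyde and 0.11 mM NADPH in 0.25 M sodium phosphate pH 6.8, 0.38 M ammonium sulfate and 0.5 mM EDTA, with 1% (v/v) DMSO. IC50 was fitted by nonlinear one-site competition on log dose-inhibition curves from ≥7 concentrations; 95% confidence limits given.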

Here are results for 20 compounds from ChEMBL document CHEMBL1795263, “Identification of 5-arylidene-4-thiazolidinone derivatives endowed with dual activity as aldose reductase inhibitors and antioxidant agents for the treatment of diabetic complications” (Eur J Med Chem, 2011).

Calls of active or inactive are those of the source. No cut-off for these calls is given here.

On to `COc1ccc(/C=C/c2ccc(/C=C3\SC(=O)NC3=O)cc2)cc1`, for which, in assay [1], the inhibition result was “inactive”. In the case of `COc1ccc(/C=C/c2ccc(/C=C3\SC(=O)N(CC(=O)O)C3=O)cc2)cc1`, the result in assay [2] was Active. Further, in assay [3], half-maximal inhibition (IC50) required 250 nM. On the same counts, the results for `O=C(O)CN1C(=O)S/C(=C\c2ccc(/C=C/c3ccc(C(F)(F)F)cc3)cc2)C1=O` are “Active” and 1250 nM. The like results for `Cc1ccc(/C=C/c2ccc(/C=C3\SC(=O)N(CC(=O)O)C3=O)cc2)cc1` were, in that order, “Active” and 350 nM. In assay [1], `O=C1NC(=O)/C(=C/c2ccc(/C=C/c3ccc(C(F)(F)F)cc3)cc2)S1` had an inhibition of 29%. Still for that read-out and setting: to `O=C1NC(=O)/C(=C\C=C\c2ccccc2)S1` belongs 31%; to `O=C1NC(=O)/C(=C/c2ccc(/C=C/c3ccccc3)cc2)S1`, “inactive”; to `Cc1ccc(/C=C/c2ccc(/C=C3\SC(=O)NC3=O)cc2)cc1`, 39%. For `Cc1ccc(/C=C/C=C2\SC(=O)N(CC(=O)O)C2=O)cc1`, in assay [2], the outcome was Active. Also, in assay [3], the IC50 worked out at 1050 nM.

`O=C(O)CN1C(=O)S/C(=C\c2ccc(Oc3ccccc3)cc2)C1=O` yielded an IC50 in assay [3] of 70 nM. As to `O=C(O)CN1C(=O)S/C(=C\c2ccc(/C=C/c3ccccc3)cc2)C1=O`, the result in assay [2] was Active. This compound registered an IC50 in assay [3] of 270 nM. As to `O=C(O)CN1C(=O)/C(=C\c2ccc(OCc3ccccc3)cc2)S/C1=N\c1ccccc1`, the IC50 in assay [3] came to 4900 nM.

In assay [1], `COc1ccc(/C=C/C=C2/SC(=O)NC2=O)cc1` had an inhibition of 51%. In the case of `O=C(O)CN1C(=O)/C(=C\c2ccc3ccccc3c2)S/C1=N\c1ccccc1`, the IC50 in assay [3] came out at 2700 nM. For the compound `O=C(O)CN1C(=O)S/C(=C\C=C\c2ccc(C(F)(F)F)cc2)C1=O`, the outcome in assay [2] was Active. This compound registered an IC50 in assay [3] of 300 nM.

For the compound `O=C(O)CN1C(=O)S/C(=C\C=C\c2ccccc2)C1=O`, the result in assay [2] was Active. Moreover, the IC50 in assay [3] came to 1320 nM.

As for `Cc1ccc(/C=C/C=C2/SC(=O)NC2=O)cc1`, the inhibition in assay [1] was determined as 46%. Compound `O=C1NC(=O)/C(=C/C=C/c2ccc(C(F)(F)F)cc2)S1` displayed an inhibition in assay [1] of 65%. Take `COc1ccc(/C=C/C=C2\SC(=O)N(CC(=O)O)C2=O)cc1`: the result in assay [2] was Active. Moreover, in assay [3], the IC50 is 850 nM. In turn, `O=C(O)CN1C(=O)/C(=C\c2ccc(Oc3ccccc3)cc2)S/C1=N\c1ccccc1` came in with an IC50 in assay [3] of 4400 nM.

Broadly, the inhibition is the drop in the measured response relative to a control, in per cent. The IC50 is the point on the concentration scale where inhibition reaches its midpoint. A high value points to lower potency.
